Measurements published in paper PMC9177108 (The Oncologist, 2022).

System: patients with recurrent and metastatic nasopharyngeal carcinoma (RM-NPC)
Assay: Antitumor efficacy
Type: in vivo, human
Details: for time to response: radiologic assessment every 8 weeks
Outline: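 Patients with pretreated RM-NPC were randomised to two arms, each evaluated separately (10 per arm). Both arms took test compound 10 mg orally daily: intermittent arm 3 weeks on/1 week off, continuous arm daily on a 4-week cycle. The investigator assessed response by RECIST 1.1. ORR was CR or PR as best overall response. DCR was confirmed CR, confirmed PR or SD lasting ≥4 weeks from randomisation.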

[1] = continuous arm (10 mg p.o. daily, 4-week cycle), n = 10
[2] = intermittent arm (10 mg p.o., 3 weeks on/1 week off), n = 10
[3] = intermittent arm, n = 10, listed as lucitanib

CNC(=O)c1cccc2cc(Oc3ccnc4cc(OCC5(N)CC5)c(OC)cc34)ccc12 [Lucitanib]
duration of response (all three responders, both arms): more than 1 year
time to response (all three responders): observed by the first evaluation
time to response (all three responders, listed as lucitanib): at the first evaluation
Best response PR [1]: n = 2 (20%) n (%)
Response assessment CR [1]: n = 0 (0%) n (%)
Best response PR (continuous arm (10 mg p.o. daily, 4-week cycle), n = 10, listed as lucitanib): 2 (20) n (%)
Best response PD (continuous arm, n = 10): 1 (10) n (%)
Best response SD (continuous arm, n = 10): 7 (70) n (%)
DCR (continuous arm, n = 10): 90%
ORR (continuous arm, n = 10): 20%
Response assessment OTHER (continuous arm, n = 10): n = 0 (0%) n (%)
median PFS (continuous arm, n = 10, 90% CI 3.5 to NE): 3.73 months
Best response PR [2]: 1 (10) n (%)
Response assessment CR [2]: n = 0 (0%) n (%)
Best response SD (intermittent arm, n = 10): n = 5 (50%) n (%)
median PFS (intermittent arm, n = 10, 90% CI 1.74 to 7.36): 3.68 months
Best response PD [3]: 3 (30) n (%)
Best response SD [3]: 5 (50) n (%)
DCR [3]: 60%
ORR [3]: 10%
sustained response, patients still on treatment (two responders still on treatment at last follow-up): > 3 years
